In ChEMBL document CHEMBL5370658, “Development of First-in-Class Dual Sirt2/HDAC6 Inhibitors as Molecular Tools for Dual Inhibition of Tubulin Deacetylation” (J Med Chem, 2023):
The source made the active and inactive calls. The rule behind the calls is not given here.

How the values were obtained:
[1] = target: T1, Histone deacetylase 7 (Homo sapiens) (UniProt Q8WUI4); experiment: Inhibition of HDAC7 (unknown origin) using Abz-SRGGK(STFA)FRR-NH2 as substrate at 6 to 20000 nM preincubated for 5 mins followed by substrate addition and measured every 30 secs for 30 mins by continuous fluorescence based assay; conditions: dose 6-20000 nM, time 35.0 min
T1 sequence (whole entry): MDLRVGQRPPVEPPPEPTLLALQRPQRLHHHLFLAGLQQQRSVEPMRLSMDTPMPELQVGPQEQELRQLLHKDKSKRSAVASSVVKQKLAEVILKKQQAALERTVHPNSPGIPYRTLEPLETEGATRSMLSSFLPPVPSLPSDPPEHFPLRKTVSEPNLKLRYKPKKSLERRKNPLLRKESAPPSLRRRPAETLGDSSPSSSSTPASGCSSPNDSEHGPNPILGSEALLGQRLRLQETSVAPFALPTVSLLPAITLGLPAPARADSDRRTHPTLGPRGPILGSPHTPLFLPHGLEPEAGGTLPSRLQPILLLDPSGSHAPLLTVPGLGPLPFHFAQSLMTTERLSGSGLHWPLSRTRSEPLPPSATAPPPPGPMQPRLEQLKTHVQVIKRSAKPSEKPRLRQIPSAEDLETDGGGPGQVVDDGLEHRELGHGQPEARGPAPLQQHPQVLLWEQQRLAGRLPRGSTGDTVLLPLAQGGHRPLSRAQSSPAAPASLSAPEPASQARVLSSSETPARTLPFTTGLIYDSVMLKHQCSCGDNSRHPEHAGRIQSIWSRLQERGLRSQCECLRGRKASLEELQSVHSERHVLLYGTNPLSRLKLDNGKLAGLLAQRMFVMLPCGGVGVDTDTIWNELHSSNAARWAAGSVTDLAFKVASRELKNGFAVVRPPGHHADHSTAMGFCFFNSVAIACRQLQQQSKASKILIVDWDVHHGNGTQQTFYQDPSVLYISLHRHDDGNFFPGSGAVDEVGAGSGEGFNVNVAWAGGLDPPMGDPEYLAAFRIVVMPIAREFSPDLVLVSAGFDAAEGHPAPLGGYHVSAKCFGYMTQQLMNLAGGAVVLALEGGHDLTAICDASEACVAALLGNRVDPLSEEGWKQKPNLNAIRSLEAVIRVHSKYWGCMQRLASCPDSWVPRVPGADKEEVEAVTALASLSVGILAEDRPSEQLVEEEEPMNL
How it was run: (§1)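 Continuous fluorescence assay in 20 mM HEPES pH 7.4, 140 mM NaCl, 10 mM KCl, 1 mM TCEP, 0.2 mg/mL BSA, 3% DMSO final. Enzyme (HDAC4 5 nM, HDAC5 10 nM, HDAC7 5 nM, HDAC9 20 nM) preincubated with inhibitor at room temperature. HDAC10 (5 nM) instead in 20 mM HEPES pH 7.4, 0.5 mg/mL BSA. Initial slope used as activity.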

[2] = target: T2, Polyamine deacetylase HDAC10 (Homo sapiens) (UniProt Q969S8); experiment: Inhibition of HDAC10 (unknown origin) using Abz-SRGGK(STFA)FRR-NH2 as substrate at 6 to 20000 nM preincubated for 5 mins followed by substrate addition and measured every 30 secs for 30 mins by continuous fluorescence based assay; conditions: dose 6-20000 nM, time 35.0 min; how it was run: as §1
T2 sequence (whole entry): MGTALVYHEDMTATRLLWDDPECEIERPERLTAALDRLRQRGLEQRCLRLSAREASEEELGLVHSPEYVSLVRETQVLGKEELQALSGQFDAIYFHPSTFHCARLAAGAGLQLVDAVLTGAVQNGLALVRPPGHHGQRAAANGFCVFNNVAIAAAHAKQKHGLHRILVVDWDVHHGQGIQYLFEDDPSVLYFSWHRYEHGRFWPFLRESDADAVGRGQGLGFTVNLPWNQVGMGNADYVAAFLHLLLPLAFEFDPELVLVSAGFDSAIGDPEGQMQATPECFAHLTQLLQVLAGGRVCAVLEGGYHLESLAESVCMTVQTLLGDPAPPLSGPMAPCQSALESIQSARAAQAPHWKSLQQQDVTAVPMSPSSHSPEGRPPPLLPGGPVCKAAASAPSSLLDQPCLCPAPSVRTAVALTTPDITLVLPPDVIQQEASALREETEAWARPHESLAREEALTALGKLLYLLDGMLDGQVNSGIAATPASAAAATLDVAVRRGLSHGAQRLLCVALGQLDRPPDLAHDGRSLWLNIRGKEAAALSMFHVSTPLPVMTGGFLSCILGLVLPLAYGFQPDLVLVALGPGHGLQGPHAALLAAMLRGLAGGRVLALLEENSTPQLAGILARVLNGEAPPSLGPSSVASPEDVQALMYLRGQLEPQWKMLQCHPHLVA

For CCCCN(Cc1ccc(C(=O)NO)cc1)C(=O)CCCCn1cc(COc2cccc(Cc3cnc(NC(=O)CSc4nc(C)cc(C)n4)s3)c2)nn1, the inhibition [1] was “inactive” and the inhibition [2] was “inactive”.
